One data set is described as follows: in vivo. Conditions: C57BL/6, mouse, po, 10 mg/kg.
Data set [1] concerns the target T1, Atrial natriuretic peptide receptor 3 (Homo sapiens, UniProt P17342).
T1 sequence (P17342 whole entry): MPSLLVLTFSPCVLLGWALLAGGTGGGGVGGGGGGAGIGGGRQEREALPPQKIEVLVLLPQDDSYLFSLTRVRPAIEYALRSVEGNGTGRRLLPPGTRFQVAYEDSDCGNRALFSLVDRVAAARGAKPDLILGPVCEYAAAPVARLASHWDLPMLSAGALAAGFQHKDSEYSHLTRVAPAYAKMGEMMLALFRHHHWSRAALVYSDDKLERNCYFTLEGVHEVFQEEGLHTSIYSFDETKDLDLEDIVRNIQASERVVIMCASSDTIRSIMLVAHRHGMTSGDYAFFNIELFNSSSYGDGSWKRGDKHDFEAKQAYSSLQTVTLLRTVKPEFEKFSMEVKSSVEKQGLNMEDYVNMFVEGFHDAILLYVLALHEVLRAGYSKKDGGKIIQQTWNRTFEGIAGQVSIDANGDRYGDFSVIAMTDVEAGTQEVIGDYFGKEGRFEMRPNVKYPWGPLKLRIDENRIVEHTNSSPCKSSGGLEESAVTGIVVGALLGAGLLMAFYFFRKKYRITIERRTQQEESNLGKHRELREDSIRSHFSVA
Nature of the data set: Binding affinity to CM5 sensor chip immobilized human NPR-C (27 to 541 residues) assessed as dissociation constant by surface plasmon resonance analysis.

Data set [2] is described as follows: AUC (0 to infinity) in fasted C57BL/6 mouse at 3 mg/kg, iv by LC-MS/MS analysis. Format: ADME, organism-based. Also noted: time infinity, dose 3 mg/kg, route iv. Conditions: in vivo.
The target in a further data set is Cytochrome P450 3A4 (Homo sapiens, UniProt P08684). Description: Inhibition of CYP3A4 in human liver microsomes using testosterone as a substrate preincubated for 10 mins followed by NADPH addition and measured after 10 mins by LC/MS/MS analysis.
Data set [3] in a line: Solubility of compound in PBS at 10 mM after 3 hrs by UV analysis. The conditions noted are these: buffer, 10000 µM.
The nature of data set [4]: Oral bioavailability in fasted C57BL/6 mouse at 10 mg/kg by LC-MS/MS analysis. Format: ADME, organism-based. The conditions noted are these: in vivo.
Data set [5] deals with T2, Atrial natriuretic peptide receptor 3 (Rattus norvegicus) (UniProt P41740).
T2 sequence (whole entry): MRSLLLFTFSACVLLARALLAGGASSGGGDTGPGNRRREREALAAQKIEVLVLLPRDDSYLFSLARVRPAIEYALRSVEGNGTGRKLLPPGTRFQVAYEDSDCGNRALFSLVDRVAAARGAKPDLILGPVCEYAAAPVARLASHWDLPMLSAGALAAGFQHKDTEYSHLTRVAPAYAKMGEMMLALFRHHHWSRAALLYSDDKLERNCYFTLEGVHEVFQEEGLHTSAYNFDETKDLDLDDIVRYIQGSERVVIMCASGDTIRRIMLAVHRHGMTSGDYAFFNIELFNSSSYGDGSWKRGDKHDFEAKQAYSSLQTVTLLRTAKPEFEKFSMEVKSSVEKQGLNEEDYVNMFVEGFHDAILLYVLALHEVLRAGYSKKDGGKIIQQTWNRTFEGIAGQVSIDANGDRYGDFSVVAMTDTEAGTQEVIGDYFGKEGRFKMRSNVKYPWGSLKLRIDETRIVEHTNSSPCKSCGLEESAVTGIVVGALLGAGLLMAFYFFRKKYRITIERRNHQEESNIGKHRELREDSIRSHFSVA
Description: Agonist activity at NPRC in rat small mesenteric arteries assessed as inhibition of cANF4-23 induced vasorelaxation in presence of osteocrin by Organ bath assay. Format: tissue-based. Conditions: Artery, filed as agonist. Summed up:
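Small mesenteric artery rings from male Wistar rats in classical tissue-bath pharmacology. Vessels were preincubated 15 min with M372049 10 μM or osteocrin 100 nM before the vasorelaxant response to test agents was assessed.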

Data set [6] concerns the target T3, Atrial natriuretic peptide receptor 3 (Homo sapiens) (UniProt P17342).
T3 sequence (whole entry): T1 sequence (P17342 whole entry)
Description: Agonist activity at NPRC in human Hela cells assessed as decrease in forskolin-induced cAMP level at 100 uM relative to control. Format: cell-based. Further details: scale not given: the % may be the effect or the level left.

Data set [7] can be described thus: Clearance in fasted C57BL/6 mouse at 3 mg/kg, iv by LC-MS/MS analysis. Format: ADME, organism-based. The conditions noted are these: in vivo.
Data set [8] is described as follows: Volume of distribution at steady state in fasted C57BL/6 mouse at 3 mg/kg, iv by LC-MS/MS analysis. Format: ADME, organism-based. Conditions: in vivo, read-out: Vdss.
For a further data set, the target named is T4, Cytochrome P450 1A2 (Homo sapiens, UniProt P05177).
T4 sequence (P05177 whole entry): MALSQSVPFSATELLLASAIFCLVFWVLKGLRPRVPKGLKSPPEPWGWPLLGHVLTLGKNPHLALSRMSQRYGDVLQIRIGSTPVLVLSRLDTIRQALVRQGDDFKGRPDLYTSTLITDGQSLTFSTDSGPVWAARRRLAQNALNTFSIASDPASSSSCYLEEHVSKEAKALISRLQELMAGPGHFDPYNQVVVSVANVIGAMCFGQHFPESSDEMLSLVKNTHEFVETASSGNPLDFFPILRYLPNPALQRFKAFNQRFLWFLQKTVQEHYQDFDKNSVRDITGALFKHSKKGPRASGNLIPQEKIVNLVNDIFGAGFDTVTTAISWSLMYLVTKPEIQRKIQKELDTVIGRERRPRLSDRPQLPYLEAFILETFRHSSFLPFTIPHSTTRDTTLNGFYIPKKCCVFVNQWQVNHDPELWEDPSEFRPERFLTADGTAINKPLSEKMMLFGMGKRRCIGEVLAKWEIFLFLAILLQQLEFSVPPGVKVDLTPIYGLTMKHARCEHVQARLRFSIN
Nature of the data set: Inhibition of CYP1A2 in human liver microsomes using phenacetin as substrate preincubated for 10 mins followed by NADPH addition and measured after 10 mins by LC/MS/MS analysis.

The nature of data set [9]: Cmax in fasted C57BL/6 mouse at 10 mg/kg, po by LC-MS/MS analysis. Format: ADME, organism-based. Further details: dose 10 mg/kg, route po. Conditions: in vivo. The procedure, abridged:
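EDTA-K2 plasma was protein-precipitated with internal standard and centrifuged 20 min at 4 °C. Analysis by LC-MS/MS against a 1–1000 ng/mL calibration curve.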

Converted amounts (≈) assume the structure as drawn. The source made the active and inactive calls. No cut-off for these calls is given here.

Cytochrome P450 3A4, sequence (P08684 whole entry): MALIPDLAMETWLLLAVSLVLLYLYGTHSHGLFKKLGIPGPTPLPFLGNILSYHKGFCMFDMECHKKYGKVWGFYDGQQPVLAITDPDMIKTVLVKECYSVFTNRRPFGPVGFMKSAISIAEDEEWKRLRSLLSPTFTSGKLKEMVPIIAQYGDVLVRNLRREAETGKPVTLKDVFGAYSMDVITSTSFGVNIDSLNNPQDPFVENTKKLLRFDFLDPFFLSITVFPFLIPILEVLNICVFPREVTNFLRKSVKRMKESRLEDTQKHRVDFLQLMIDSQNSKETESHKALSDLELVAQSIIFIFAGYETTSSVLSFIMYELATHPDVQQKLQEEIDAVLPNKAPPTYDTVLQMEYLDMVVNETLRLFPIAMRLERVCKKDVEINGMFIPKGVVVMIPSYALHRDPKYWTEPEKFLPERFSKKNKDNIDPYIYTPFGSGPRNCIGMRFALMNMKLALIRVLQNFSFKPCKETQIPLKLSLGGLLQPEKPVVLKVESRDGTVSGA

For the compound `CC(=O)Nc1ccc(Nc2ncnc(NCCC(=O)OC(C)(C)C)n2)cc1`, in the data set “in vivo”, the Tmax stood at 15 min. In addition, the Kd in [1] came out at 146 µM. The same compound came in with an AUC(0-inf) in data set [2] of 448 ng·h/mL. Besides, the IC50 at Cytochrome P450 3A4 and at Cytochrome P450 1A2 was over 50 µM throughout. The same compound gave a solubility in data set [3] of 71.17 mg/mL (≈ 191 mM). In data set [4], this compound had an F of 43.8%. Moreover, in data set [5], the outcome was Active. The Activity in [6] came out at 37.7%. The clearance in data set [7] worked out at 112 mL/min/kg. Besides, in data set [8], the Vd came out at 1.75 L/kg. The same compound registered a Cmax in data set [9] of 612 ng/mL.
